# Measurements taken from ChEMBL document CHEMBL2169747, “Synthesis and biological properties of highly sequence-specific-alkylating N-methylpyrrole-N-methylimidazole polyamide conjugates” (J Med Chem, 2012).
# The source made the active and inactive calls. The calls are words filed in the database; no cut-off is given here.
# Key:
# [1] = tested on: A549; assay: Downregulation of SLC4A4 gene expression in human A549 cells at 21 nM after 12 hrs by microarray analysis relative to control; assay type: functional
# In short: (§1)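 A549 cells (RPMI-1640, 10% heat-inactivated FBS, penicillin/streptomycin, 37 °C, 5% CO2) seeded at 4 × 10^5 per 60 mm dish. Exposed 12 h to conjugate at 21, 26, 34 or 100 nM in medium with 0.1% DMSO, against 0.1% DMSO control. Whole-genome (~25 000 genes) expression profiled by microarray.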
# [2] = tested on: A549; assay: Upregulation of HES2 gene expression in human A549 cells at 21 nM after 12 hrs by microarray analysis relative to control; assay type: functional
# In short: (§2)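 4 ×10^5 A549 cells seeded per 60 mm dish and treated 12 h with conjugate (21, 26, 34 or 100 nM) in medium; control medium contained 0.1% DMSO, with conjugates added as 0.1% DMSO solutions. Whole human genome (~25 000 genes) expression profiled by microarray against the DMSO control. A549 culture: RPMI-1640 with 10% heat-inactivated FBS, penicillin/streptomycin, 37 °C, 5% CO2.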
# [3] = tested on: A549; assay: Downregulation of Q5VY43 gene expression in human A549 cells at 21 nM after 12 hrs by microarray analysis relative to control; assay type: functional; in short: as §1
# [4] = tested on: A549; assay: Downregulation of CPNE4 gene expression in human A549 cells at 21 nM after 12 hrs by microarray analysis relative to control; assay type: functional
# In short: (§3)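 A549 cells, 4 × 10^5 per 60 mm dish, were exposed to conjugate for 12 h in medium with 0.1% DMSO; vehicle control was 0.1% DMSO. Whole human genome (~25 000 genes) expression was profiled by microarray and expression compared with the control.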
# [5] = tested on: A549; assay: Upregulation of MDM2 gene expression in human A549 cells at 21 nM after 12 hrs by microarray analysis relative to control; assay type: functional; in short: as §2
# [6] = tested on: A549; assay: Downregulation of NP_060463.1 gene expression in human A549 cells at 21 nM after 12 hrs by microarray analysis relative to control; assay type: functional; in short: as §3
# [7] = tested on: A549; assay: Upregulation of CST8 gene expression in human A549 cells at 21 nM after 12 hrs by microarray analysis relative to control; assay type: functional; in short: as §2
# [8] = tested on: A549; assay: Downregulation of GABRA3 gene expression in human A549 cells at 21 nM after 12 hrs by microarray analysis relative to control; assay type: functional; in short: as §3
# [9] = tested on: A549; assay: Downregulation of NBEA gene expression in human A549 cells at 21 nM after 12 hrs by microarray analysis relative to control; assay type: functional; in short: as §3
# [10] = tested on: A549; assay: Downregulation of PTPRK gene expression in human A549 cells at 21 nM after 12 hrs by microarray analysis relative to control; assay type: functional; in short: as §1
# [11] = tested on: K562; assay: Cytotoxicity against human K562 cells assessed as cell growth inhibition after 48 hrs by microplate reader analysis; assay type: functional, cell-based; conditions: K562, 48 h
# In short: (§4)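 Medium was RPMI-1640 for EBC-1, A549 and DU145, and DMEM for PC-3, SK-N-SH and K562. Both media had 10% heat-inactivated FBS plus penicillin/streptomycin; cells were kept at 37 °C, 5% CO2. Cells were seeded at 5000/well and given compound from DMSO stock (final 0.1% DMSO) for 48 h. Viability was read by WST-8 colorimetry, absorbance at 450 and 600 nm, and IC50 determined.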
# [12] = tested on: A549; assay: Downregulation of FHIT gene expression in human A549 cells at 21 nM after 12 hrs by microarray analysis relative to control; assay type: functional; in short: as §3
# [13] = tested on: A549; assay: Downregulation of SLC25A21 gene expression in human A549 cells at 21 nM after 12 hrs by microarray analysis relative to control; assay type: functional; in short: as §1
# [14] = tested on: A549; assay: Downregulation of HECW2 gene expression in human A549 cells at 21 nM after 12 hrs by microarray analysis relative to control; assay type: functional; in short: as §3
# [15] = tested on: A549; assay: Downregulation of ACTG gene expression in human A549 cells at 21 nM after 12 hrs by microarray analysis relative to control; assay type: functional; in short: as §3
# [16] = tested on: A549; assay: Downregulation of MBD3L1 gene expression in human A549 cells at 21 nM after 12 hrs by microarray analysis relative to control; assay type: functional; in short: as §3
# [17] = tested on: A549; assay: Upregulation of BTG2 gene expression in human A549 cells at 21 nM after 12 hrs by microarray analysis relative to control; assay type: functional; in short: as §2
# [18] = tested on: DU-145; assay: Cytotoxicity against human DU145 cells assessed as cell growth inhibition after 48 hrs by microplate reader analysis; assay type: functional, cell-based; conditions: DU-145, 48 h; in short: as §4
# [19] = tested on: A549; assay: Upregulation of BTNL3 gene expression in human A549 cells at 21 nM after 12 hrs by microarray analysis relative to control; assay type: functional; in short: as §2
# [20] = tested on: A549; assay: Upregulation of FDXR gene expression in human A549 cells at 21 nM after 12 hrs by microarray analysis relative to control; assay type: functional; in short: as §2
# [21] = Cytotoxicity against human EBC1 cells assessed as cell growth inhibition after 48 hrs by microplate reader analysis; assay type: functional, cell-based; conditions: EBC-1, 48 h; in short: as §4
# [22] = tested on: A549; assay: Upregulation of CDKN1A gene expression in human A549 cells at 21 nM after 12 hrs by microarray analysis relative to control; assay type: functional; in short: as §2
# [23] = tested on: A549; assay: Downregulation of SMYD3 gene expression in human A549 cells at 21 nM after 12 hrs by microarray analysis relative to control; assay type: functional; in short: as §1
# [24] = tested on: A549; assay: Downregulation of FMN2 gene expression in human A549 cells at 21 nM after 12 hrs by microarray analysis relative to control; assay type: functional; in short: as §3
# [25] = tested on: A549; assay: Downregulation of SUPT3H gene expression in human A549 cells at 21 nM after 12 hrs by microarray analysis relative to control; assay type: functional; in short: as §1
# [26] = tested on: A549; assay: Downregulation of RABGAP1L gene expression in human A549 cells at 21 nM after 12 hrs by microarray analysis relative to control; assay type: functional; in short: as §1
# [27] = tested on: A549; assay: Cytotoxicity against human A549 cells assessed as cell growth inhibition after 48 hrs by microplate reader analysis; assay type: functional, cell-based; conditions: A549, 48 h; in short: as §4
# [28] = tested on: PC-3; assay: Cytotoxicity against human PC3 cells assessed as cell growth inhibition after 48 hrs by microplate reader analysis; assay type: functional, cell-based; conditions: PC-3, 48 h; in short: as §4
# [29] = tested on: SK-N-SH; assay: Cytotoxicity against human SK-N-SH cells assessed as cell growth inhibition after 48 hrs by microplate reader analysis; assay type: functional, cell-based; in short: as §4
# [30] = tested on: A549; assay: Upregulation of HCK gene expression in human A549 cells at 21 nM after 12 hrs by microarray analysis relative to control; assay type: functional; in short: as §2
# [31] = tested on: A549; assay: Upregulation of Q6NTF7 gene expression in human A549 cells at 21 nM after 12 hrs by microarray analysis relative to control; assay type: functional; in short: as §2
# [32] = tested on: A549; assay: Downregulation of Q8N570_HUMAN gene expression in human A549 cells at 21 nM after 12 hrs by microarray analysis relative to control; assay type: functional; in short: as §1
# [33] = tested on: A549; assay: Downregulation of Q8NCR4 gene expression in human A549 cells at 21 nM after 12 hrs by microarray analysis relative to control; assay type: functional; in short: as §1
# [34] = tested on: A549; assay: Downregulation of RS29_HUMAN gene expression in human A549 cells at 21 nM after 12 hrs by microarray analysis relative to control; assay type: functional; in short: as §1
# [35] = tested on: A549; assay: Upregulation of BBC3 gene expression in human A549 cells at 21 nM after 12 hrs by microarray analysis relative to control; assay type: functional; in short: as §1
# [36] = tested on: A549; assay: Downregulation of NP_115632.1 gene expression in human A549 cells at 21 nM after 12 hrs by microarray analysis relative to control; assay type: functional; in short: as §3
# [37] = tested on: Nucleic Acid; assay: Induction of calf thymus DNA cleavage at 10 to 25 nM after 12 h by PAGE analysis; assay type: nucleic-acid assay; conditions: in the assay text read “208-bp PCR fragment DNA” for “calf thymus DNA”
# In short: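 5′-Texas Red-labeled 208 bp PCR fragments alkylated in 5.0 mM sodium phosphate (pH 7.0) with 10% DMF, room temperature, 12 h. Quenched with calf thymus DNA and heated 95 °C for 5 min under neutral conditions. Recovered DNA in formamide loading dye, heated 95 °C 20 min, then run on 6% denaturing polyacrylamide gel with 6.0 M urea at 1.5 kV, 40 °C.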
smiles,measurement,setting,value
CC(=O)Nc1cc(C(=O)Nc2cn(C)c(C(=O)NCCC(=O)Nc3cn(C)c(C(=O)Nc4cc(C(=O)NCCCC(=O)Nc5cc(C(=O)Nc6cc(C(=O)Nc7cc(C(=O)Nc8ccc9[nH]c(C(=O)N%10CC(CCl)c%11c%10cc(O)c%10ccccc%11%10)cc9c8)n(C)c7)n(C)c6)n(C)c5)n(C)c4)n3)n2)n(C)c1 (racemic),fold change (FC),[1],0.278
same,fold change (FC),[2],10.6
same,fold change (FC),[3],0.354
same,fold change (FC),[4],0.314
same,fold change (FC),[5],5.4
same,fold change (FC),[6],0.303
same,fold change (FC),[7],5.3
same,fold change (FC),[8],0.343
same,fold change (FC),[9],0.274
same,fold change (FC),[10],0.334
same,IC50,[11],7.76 nM
same,fold change (FC),[12],0.253
same,fold change (FC),[13],0.354
same,fold change (FC),[14],0.346
same,fold change (FC),[15],0.345
same,fold change (FC),[16],0.294
same,fold change (FC),[17],6.7
same,IC50,[18],3.31 nM
same,fold change (FC),[19],2
same,fold change (FC),[20],2
same,IC50,[21],33.9 nM
same,fold change (FC),[22],5.2
same,fold change (FC),[23],0.345
same,fold change (FC),[24],0.344
same,fold change (FC),[25],0.268
same,fold change (FC),[26],0.132
same,IC50,[27],21.4 nM
same,IC50,[28],6.03 nM
same,IC50,[29],15.1 nM
same,fold change (FC),[30],4.3
same,fold change (FC),[31],7
same,fold change (FC),[32],0.228
same,fold change (FC),[33],0.348
same,fold change (FC),[34],0.234
same,fold change (FC),[35],5.7
same,fold change (FC),[36],0.154
same,Activity,[37],Active
